From PubChem BioAssay
Sampled rows, rich in hits. Any-hit rate of the full collection: about 4.8%.
PAFAH1B3 FP inh – PAFAH1B3 (human) inhibition | recombinant PAFAH1B3, FP-rhodamine probe, fluorescence polarization | 340,000 compounds, 0.28% hits | Q15102 | inhibition, % at 3.39 µM;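 active means inhibition above the screen-wide average of all tested compounds plus 3 SD, cut at about 25% in these data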
GRIN3A LBD mod – NR3A (human) ligand-binding domain modulation; NR3A LBD differential scanning fluorimetry, Tm shift; 0% = protein alone, 100% = glycine-bound protein; Tm shift relative to glycine control, % at 25 µM; 340,000 compounds, 2.5% hits; AID 1259313;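 active means melting temperature shift of at least 10% of the positive control shift, at one fixed dose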
pPAFAH inh – inhibitors of human plasma PAF acetylhydrolase (pPAFAH) | Q13093 | recombinant pPAFAH, FP-rhodamine probe fluorescence polarization | inhibition, % at 3.39 µM | 330,000 compounds, 1.5% hits;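 active means inhibition above the mean inhibition across the screen plus 3 SD, cut at about 25% in these data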;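 further: inhibitors block binding of the rhodamine activity-based probe so polarization drops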
UCH37 inh – human UCH37 deubiquitinating enzyme inhibition | purified proteasome/UCH37, Ub-AMC cleavage fluorescence | inhibition, % (no concentration beside the values) | 330,000 compounds, 0.33% hits | AID 588478;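 active means mean inhibition over replicate wells above about 20%, limit read from the data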
Target sequence (Q9Y5K5 whole entry, looked up): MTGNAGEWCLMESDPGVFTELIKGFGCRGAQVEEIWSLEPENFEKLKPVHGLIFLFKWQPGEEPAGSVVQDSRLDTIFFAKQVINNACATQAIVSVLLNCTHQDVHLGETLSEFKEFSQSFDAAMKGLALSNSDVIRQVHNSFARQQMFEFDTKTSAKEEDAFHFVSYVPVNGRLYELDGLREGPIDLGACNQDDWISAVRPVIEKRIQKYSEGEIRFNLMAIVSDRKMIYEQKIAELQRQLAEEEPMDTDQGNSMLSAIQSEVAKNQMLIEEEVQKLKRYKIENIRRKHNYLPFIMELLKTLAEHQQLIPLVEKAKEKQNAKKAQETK
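Material: human UCH37 enzyme supplied as purified proteasome complex. Measure: % inhibition of Ub-AMC cleavage fluorescence. Medium: pH 7.4 Tris-HCl (50 mM) with ovalbumin, ATP-MgCl2, DTT. Times: 30 min preincubation with enzyme, 25 min cleavage at room temperature. Detection: AMC fluorescence intensity at 355/460 nm.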
PAFAH2 FP inh – inhibitors of human PAFAH2; recombinant PAFAH2, FP-rhodamine activity probe, fluorescence polarization; inhibition, % at 3.39 µM; 340,000 compounds, 0.99% hits; AID 492956;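 active means inhibition above the mean over all tested compounds plus 3 SD, cut at about 30% in these data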;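 further: inhibitors block probe labeling of enzyme so polarization drops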
PAFAH1B2 FP inh – PAFAH1B2 (human) inhibition; P68402; recombinant PAFAH1B2, FP-rhodamine activity probe, fluorescence polarization; 340,000 compounds, 1.2% hits; inhibition, % at 3.39 µM;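 active means inhibition above the mean of all tested compounds plus 3 SD, cut at about 24% in these data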
A number is an active result; n = inactive; x = no result given.

SMILES	PAFAH1B3 FP inh	GRIN3A LBD mod	pPAFAH inh	UCH37 inh	PAFAH2 FP inh	PAFAH1B2 FP inh
COc1ccc2oc(C(=O)OCC(=O)NC3CC3)c(C)c2c1	n	n	n	n	n	n
CCN(CC)S(=O)(=O)c1ccc(C)c(NC(=O)COC(=O)CCC(=O)c2cccs2)c1	n	n	n	n	n	n
O=[N+]([O-])c1cccc2ccc(/C=C/c3ccc(Cl)cc3)nc12	n	21.3	n	n	n	n
Oc1ccc2ccccc2c1CNc1ccc(Br)cc1	x	15	n	n	x	x
O=S(=O)(N=C(c1ccccc1)N1CCOCC1)c1ccc(F)cc1	x	x	x	n	x	x
CC1(C)SC(=S)N(N=Cc2ccccc2O)C1N(O)C(=O)Nc1ccccc1 (stereo not given)	x	x	x	n	x	x
C=CCn1c(SCC(=O)c2ccc(O)c(O)c2)nnc1-c1cccc(OC)c1	n	n	28.4	x	n	n
CCCCCCCCCCCCCC(=O)O	n	n	n	n	n	35.1
Cc1ccc(C(=O)Nc2ccc(Cl)cn2)cc1S(=O)(=O)N1CCOCC1	n	19	n	n	n	n
Cc1cc(C)c(OCC(=O)Nc2ccc(S(=O)(=O)N3CCOCC3)cc2)c(C)c1	n	n	n	n	n	n
CC(=O)N1CCOc2ccc(S(=O)(=O)NCCc3ccc(C)cc3)cc21	n	n	n	n	n	32
Cc1[nH][nH]c(=O)c1N=Nc1ccccc1Cl	n	n	n	n	n	n
CCOc1ccc(C=NNC(=O)c2ccoc2C)cc1OC	x	x	x	n	x	x
O=C(/C=C/c1ccccc1F)c1cccc([N+](=O)[O-])c1	n	18.8	n	n	n	n
Cc1noc(/C=C/c2ccco2)c1S(=O)(=O)N1CCC(C(=O)N2CCc3ccccc3C2)CC1	n	n	30.0	n	n	n
CC(C)C=NNC(=O)c1cc(Br)ccc1O	x	x	x	n	x	x
COc1ccc(C(=O)NN=Cc2coc3ccc(C)cc3c2=O)cc1	x	x	x	n	x	x
O=C(NN=Cc1ccc(-c2cccc(Cl)c2)o1)C(=O)NC1CCCC1	x	x	x	n	x	x
CCCn1nc(NS(=O)(=O)c2cccc3nonc23)c2cc3cc(C)ccc3nc21	n	n	n	n	n	n
Cc1ccc(C(=O)NN=C(CC(=O)c2cccs2)C(F)(F)F)cc1	x	x	x	n	x	x
O=C(Nc1cccnc1)Nc1ccccc1Cl	n	n	n	n	n	n
CC1=C(C(=O)OCc2ccccc2)C(c2ccc(C(C)(C)C)cc2)NC(=O)N1CCCCCC(=O)O (stereo not given)	n	n	25	n	n	n
Cn1cccc1C=NNC(=O)c1ccn[nH]1	x	x	x	n	x	x
COc1cccc(C=Nn2c(SC)nnc2-c2ccccc2)c1O	x	x	x	n	x	x
CCOc1ccc(Oc2c(C=NNC(C)=O)c(C)nn2-c2ccccc2)cc1	x	x	x	n	x	x
SMILES	PAFAH1B3 FP inh	GRIN3A LBD mod	pPAFAH inh	UCH37 inh	PAFAH2 FP inh	PAFAH1B2 FP inh
CC(=O)c1cccc(Nc2nc(-c3cccc([N+](=O)[O-])c3)cs2)c1	n	19.7	n	x	n	n
Cc1nn(-c2ccccc2)c(C)c1NC(=O)COC(=O)c1ccc(Cl)c(N)c1	n	n	28	n	n	n
CC(=O)Nc1ccc(-c2ccc(NC(C)=O)cc2)cc1	n	n	n	n	n	n
CC(NC(=O)COC(=O)/C(=C/c1cccs1)c1cccs1)c1ccccc1 (stereo not given)	n	n	n	n	n	n
O=C(C1CCC(=O)N(C2CCCC2)C1)N1CCC(Oc2cccc(F)c2)CC1 (stereo not given)	n	17.9	n	n	n	n
O=C(O)CC1NC(=S)N(c2ccccc2)C1=O (stereo not given)	n	n	n	n	n	n
Cc1ccc(-c2c3c(nc4sc(C(N)=O)c(N)c24)CCC3)cc1	n	n	28.3	n	n	n
CC(C)(C)OC(=O)NCCCC1=CC2=CC(=O)C(C)(OC(=O)C3CCCC3)C(=O)C2=CO1 (stereo not given)	x	x	41.3	x	x	x
Cc1ccc([N+](=O)[O-])cc1N=Nc1c(C)[nH]n(C(N)=S)c1=O	n	n	n	n	n	n
COc1ccc(C=NNC(=O)c2cccc(NC(C)=O)c2)c(C(=O)O)c1OC	x	x	x	n	x	x
O=S(=O)(N/N=C1/CC(c2ccccc2)Oc2ccccc21)c1ccc(Br)cc1 (stereo not given)	n	21	n	x	n	n
